Laboratory results: ChEMBL document CHEMBL1944511, “Bakuchiol derivatives as novel and potent cytotoxic agents: a report” (Eur J Med Chem, 2012)
Active and inactive are the calls of the source. No cut-off for these calls is given here.

Key:
[1] = test system: THP-1; assay: Cytotoxicity against human THP1 cells after 48 hrs by sulpharhodamine B assay; format: functional, cell-based; conditions: THP-1, 48 h
In short: (§1)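 Cells were grown in RPMI-1640/MEM with 10% FCS and penicillin/streptomycin at 37 °C under 5% CO2, then seeded and left to adhere overnight. Analogs in DMSO (vehicle <0.2%) were added at several concentrations for 48 h. Cells were fixed with cold 50% TCA, stained with 0.4% SRB in 1% acetic acid, solubilised in 10 mM Tris, and read at OD 570/620 nm. IC50 came from non-linear regression.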

[2] = test system: A549; assay: Growth inhibition of human A549 cells at 10 uM after 48 hrs by sulpharhodamine B assay; format: functional; conditions: A549, 48 h, read-out: GI
In short: (§2)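 This is the SRB protein-stain assay on adherent cells in RPMI-1640/MEM with 10% FCS. Each compound in DMSO (vehicle <0.2%) was applied at a single fixed concentration for 48 h. Cells were fixed with TCA and stained with SRB, and the dye was solubilised in Tris and read at 570/620 nm. Percent growth inhibition is relative to vehicle-treated controls, reported as mean ± SD of three experiments run in triplicate.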

[3] = test system: OVCAR-5; assay: Growth inhibition of human OVCAR5 cells at 50 uM after 48 hrs by sulpharhodamine B assay; format: functional; conditions: OVCAR-5, 48 h, read-out: GI; in short: as §2
[4] = test system: PC-3; assay: Cytotoxicity against human PC3 cells after 48 hrs by sulpharhodamine B assay; format: functional, cell-based; conditions: PC-3, 48 h; in short: as §1
[5] = test system: HL-60; assay: Cytotoxicity against human HL60 cells by MTT assay; format: functional, cell-based; conditions: TDE = time-dependent effect
In short: (§3)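 Exponentially growing HL-60 cells (1.5×10^4 per well) in 96-well plates were exposed to a range of compound concentrations in DMSO, with vehicle-only controls. MTT (2.5 mg/mL stock) was added for 3–4 h at 37 °C, and formazan was dissolved in DMSO and read at OD 570/620 nm. […] Data are mean ± SD of n = 6 wells from two experiments.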

[6] = test system: HEp-2; assay: Growth inhibition of human Hep2 cells at 30 uM after 48 hrs by sulpharhodamine B assay; format: functional; conditions: HEp-2, 48 h, read-out: GI; in short: as §2
[7] = test system: HL-60; assay: Induction of apoptosis in human HL60 cells assessed as increase in […] sub-G0 fraction at 1 uM by propidium iodide staining-based flow cytometric analysis (reference value: 6%); format: functional
[8] = test system: HL-60; assay: Induction of apoptosis in human HL60 cells assessed as loss of mitochondrial membrane potential at 10 uM after 24 hrs by rodamine-123 staining-based flow cytometric analysis (reference value: 6%); format: functional
[9] = test system: HEp-2; assay: Growth inhibition of human Hep2 cells at 50 uM after 48 hrs by sulpharhodamine B assay; format: functional; conditions: HEp-2, 48 h, read-out: GI; in short: as §2
[10] = test system: THP-1; assay: Growth inhibition of human THP1 cells at 50 uM after 48 hrs by sulpharhodamine B assay; format: functional; conditions: THP-1, 48 h, read-out: GI
In short: (§4)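 Cells grown in RPMI-1640/MEM with 10% FCS, penicillin/streptomycin, 37 °C, 5% CO2. Seeded in 96-well plates, allowed to adhere overnight, then exposed 48 h to analogs in DMSO (vehicle <0.2% in controls). TCA-fixed, stained with 0.4% SRB in 1% acetic acid, dye solubilized in 10 mM Tris base, OD 570 nm (ref 620 nm). Mean ± SD of three experiments run in triplicate.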

[11] = test system: HL-60; assay: Induction of apoptosis in human HL60 cells assessed as DNA fragmentation after 24 hrs by agarose gel electrophoresis; format: functional, cell-based
In short: (§5)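 HL-60 cells (2×10^6/well/2 mL) treated 24 h in 6-well plates. DNA extracted with phenol:chloroform:isoamyl alcohol, ethanol-precipitated, run on 1% agarose at 80 V for 1.5 h in TAE.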

[12] = test system: HEp-2; assay: Growth inhibition of human Hep2 cells at 10 uM after 48 hrs by sulpharhodamine B assay; format: functional; conditions: HEp-2, 48 h, read-out: GI; in short: as §2
[13] = test system: IMR-32; assay: Growth inhibition of human IMR32 cells at 30 uM after 48 hrs by sulpharhodamine B assay; format: functional; conditions: IMR-32, 48 h, read-out: GI; in short: as §2
[14] = test system: IMR-32; assay: Growth inhibition of human IMR32 cells at 10 uM after 48 hrs by sulpharhodamine B assay; format: functional; conditions: IMR-32, 48 h, read-out: GI; in short: as §2
[15] = test system: A549; assay: Cytotoxicity against human A549 cells after 48 hrs by sulpharhodamine B assay; format: functional, cell-based; conditions: A549, 48 h; in short: as §1
[16] = test system: DU-145; assay: Cytotoxicity against human DU145 cells after 48 hrs by sulpharhodamine B assay; format: functional, cell-based; conditions: DU-145, 48 h; in short: as §1
[17] = test system: HeLa; assay: Growth inhibition of human HeLa cells at 50 uM after 48 hrs by sulpharhodamine B assay; format: functional; conditions: read-out: GI; in short: as §2
[18] = test system: HL-60; assay: Induction of apoptosis in human HL60 cells assessed as increase in […] sub-G0 fraction at 30 uM by propidium iodide staining-based flow cytometric analysis (reference value: 6%); format: functional
[19] = test system: PC-3; assay: Growth inhibition of human PC3 cells at 50 uM after 48 hrs by sulpharhodamine B assay; format: functional; conditions: PC-3, 48 h, read-out: GI; in short: as §4
[20] = test system: HEp-2; assay: Growth inhibition of human Hep2 cells at 5 uM after 48 hrs by sulpharhodamine B assay; format: functional; conditions: HEp-2, 48 h, read-out: GI; in short: as §2
[21] = test system: HCT-15; assay: Cytotoxicity against human HCT15 cells after 48 hrs by sulpharhodamine B assay; format: functional, cell-based; conditions: HCT-15, 48 h; in short: as §1
[22] = test system: HL-60; assay: Cytotoxicity against human HL60 cells after 24 hrs by MTT assay; format: functional, cell-based; conditions: for IC50: HL-60, 24 h; in short: as §3
[23] = test system: MCF7; assay: Growth inhibition of human MCF7 cells at 20 uM after 48 hrs by sulpharhodamine B assay; format: functional; conditions: MCF7, 48 h, read-out: GI; in short: as §2
[24] = test system: HL-60; assay: Induction of apoptosis in human HL60 cells assessed as increase in […] sub-G0 fraction at 10 uM by propidium iodide staining-based flow cytometric analysis (reference value: 6%); format: functional
[25] = test system: THP-1; assay: Growth inhibition of human THP1 cells at 10 uM after 48 hrs by sulpharhodamine B assay; format: functional; conditions: THP-1, 48 h, read-out: GI; in short: as §4
[26] = test system: IMR-32; assay: Growth inhibition of human IMR32 cells at 20 uM after 48 hrs by sulpharhodamine B assay; format: functional; conditions: IMR-32, 48 h, read-out: GI; in short: as §2
[27] = test system: HeLa; assay: Growth inhibition of human HeLa cells at 30 uM after 48 hrs by sulpharhodamine B assay; format: functional; conditions: read-out: GI; in short: as §2
[28] = test system: HL-60; assay: Cytotoxicity against human HL60 cells after 48 hrs by sulpharhodamine B assay; format: functional, cell-based; conditions: HL-60, 48 h, in the assay text read “MTT assay” for “sulpharhodamine B assay”
[29] = test system: HL-60; assay: Induction of apoptosis in human HL60 cells assessed as DNA fragmentation at 40 uM after 24 hrs by agarose gel electrophoresis; format: functional, cell-based; in short: as §5
[30] = test system: HL-60; assay: Induction of apoptosis in human HL60 cells assessed as DNA fragmentation at 20 uM after 24 hrs by agarose gel electrophoresis; format: functional, cell-based; in short: as §5

Row | Compound | IC50 [1] | inhibition of growth at 10 µM [2] | inhibition of growth at 50 µM [3] | IC50 [4] | Activity [5] | inhibition of growth at 30 µM [6] | Activity [7] | Activity [8] | inhibition of growth at 50 µM [9] | inhibition of growth at 50 µM [10] | inhibition of growth at 10 µM [12] | inhibition of growth at 30 µM [13] | inhibition of growth at 10 µM [14] | IC50 [15] | IC50 [16] | inhibition of growth at 50 µM [17] | Activity [18] | inhibition of growth at 50 µM [19] | inhibition of growth at 5 µM [20] | IC50 [21] | also measured
1 | COc1ccc(/C=C/[C@](C)(/C=C/c2ccc(O)cc2)CCC=C(C)C)cc1 | 4.2 µM | 47% | 67% | 15 µM | tde | 45% | 5% | 46.4% | 62% | 86% | 46% | 51% | 32% | 12 µM | 11 µM | 78% | 66% | 93% | 23% | 13 µM | Activity [11]: Dose-dependent effect; Activity [22]: Dose-dependent effect; IC50 [22]: 16 µM; inhibition of growth at 20 µM [23]: 50%; Activity [24]: 41%; inhibition of growth at 10 µM [25]: 62%; inhibition of growth at 20 µM [26]: 40%; inhibition of growth at 30 µM [27]: 56%; IC50 [28]: 2 µM
2 | CC1C(C(C)(C)O)CCC1(C)/C=C/c1ccc(O)cc1 (centres undefined) | 3.5 µM | 40% | 75% | 19 µM | tde | 53% | 8% | 31.7% | 65% | 93% | 34% | 57% | 50% | 17 µM | 14 µM | 68% | 68% | 86% | 17% | 13 µM | Activity [29]: Active; Activity [30]: Active; Activity [22]: Dose-dependent effect; IC50 [22]: 18 µM; inhibition of growth at 20 µM [23]: 50%; Activity [24]: 34%; inhibition of growth at 10 µM [25]: 65%; inhibition of growth at 20 µM [26]: 62%; inhibition of growth at 30 µM [27]: 52%; IC50 [28]: 1.8 µM
